The values below come from ChEMBL document CHEMBL2163221, “Discovery of a potential anti-ischemic stroke agent: 3-pentylbenzo[c]thiophen-1(3H)-one” (J Med Chem, 2012).

Usually IC50 stands for the concentration at which inhibition is half-maximal. The inhibition is the percentage by which the read-out fell short of the control.

Active and inactive are the calls of the source. The calls are words filed in the database; no cut-off is given here.

In experiment [1] the test system is Platelet. Briefly: Inhibition of arachidonic acid-induced platelet aggregation in rabbit platelet rich plasma by Born's turbidimetric method. The settings on record: Oryctolagus cuniculus. In kind it is functional. Put shortly: (§1)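 Rabbit carotid blood in 3.8% sodium citrate (9:1); PRP by 500g spin for 10 min, PPP by a further 3000g spin for 10 min. PRP was preincubated in duplicate for 5 min at 37 °C with vehicle or agent (0.1, 0.2, 0.4, 0.8, 1.6 mM). Aggregation was triggered by ADP (10 μM final) or AA (1 mM), and maximal light transmission was read within 5 min, within 3 h of collection. Inhibition % = 100 × (1 − treated/control); IC50 was calculated.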

Experiment [2] deals with Platelet. Briefly: Inhibition of adenosine diphosphate-induced platelet aggregation in rabbit platelet rich plasma by Born's turbidimetric method. It counts as functional. The note with it: Oryctolagus cuniculus. Put shortly: as §1
In experiment [3] the test system is Rattus norvegicus. The experiment is described as follows: Anticerebral ischemic activity in Sprague-Dawley rat middle cerebral artery occlusion model assessed as reduction in infarct size in brain at 30 mg/kg, ig for 7 consecutive days by TTC assay. In kind it is functional. Further details: scale not given: the % may be the effect or the level left. The settings on record: route intragastric. Put shortly: (§2)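 SD rats, chloral hydrate 350 mg/kg ip anaesthesia; right MCA occluded 2 h by silicone-tipped 4-0 nylon filament via ECA into ICA (>80% CBF drop by laser Doppler, 37 ± 0.5 °C), then reperfusion. Dosed in normal saline orally daily 7 days before ischemia. At 24 h, 2-mm coronal slices stained 2% TTC 30 min 37 °C; infarct area as % of whole brain; n = 6.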

In experiment [4] the test system is Rattus norvegicus. Briefly: Anticerebral ischemic activity in Sprague-Dawley rat middle cerebral artery occlusion model assessed as reduction in neurological deficit score at 30 mg/kg, ig for 7 consecutive days by Longa's method. Further details: scale not given: the % may be the effect or the level left. The settings on record: route intragastric. It counts as functional. In outline: (§3)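 SD rats were dosed orally in normal saline for 7 days before ischemia (n = 12/group). They were anesthetized ip with 350 mg/kg chloral hydrate and given MCAO with a silicone-tipped 4-0 nylon suture for 2 h, then reperfusion. Occlusion was confirmed as >80% CBF drop by laser Doppler, with core temperature held at 37 °C. Deficits were scored blinded by modified Longa's method 24 h after reperfusion.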

For experiment [5], the system named is Platelet. The experiment is described as follows: Ratio of aspirin to compound for adenosine diphosphate-induced platelet aggregation in rabbit platelet rich plasma at 0.1 mM. In kind it is functional, Oryctolagus cuniculus.
In experiment [6] the test system is Rattus norvegicus. Briefly: Antithrombotic activity in Sprague-Dawley rat arteriovenous shunt model assessed as reduction of thrombus wet weight at 30 mg/kg, po qd for 5 consecutive days. Also on record: scale not given: the % may be the effect or the level left. In kind it is functional. Put shortly: (§4)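 Male SD rats were dosed by gavage in saline daily for 5 days (n = 12/group). An A-V shunt linked the right carotid artery to the left jugular vein: a saline-filled 14 cm polyethylene tube holding 6 cm of four braided silk threads. After 15 min of flow, the threads were weighed wet, then dried 6 h at room temperature and reweighed, less the pre-experiment thread weight.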

Experiment [7] relates to Rattus norvegicus. Briefly: Antioxidant activity in Sprague-Dawley rat middle cerebral artery occlusion model assessed as decrease in malondialdehyde level in brain at 30 mg/kg, ig for 7 consecutive days. Further details: scale not given: the % may be the effect or the level left. The settings on record: route intragastric. It counts as functional. Put shortly:
(§5)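 Rats pretreated orally in saline for 7 days underwent 2 h MCAO with reperfusion. At 24 h brains were removed, rinsed in cold 0.9% saline, blotted and stored at −70 °C. After protein quantification, GSH, SOD activity and MDA were measured with commercial kits; n = 12/group.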

The test system of experiment [8] is Rattus norvegicus. Briefly: Antithrombotic activity in Sprague-Dawley rat arteriovenous shunt model assessed as reduction of thrombus wet weight at 90 mg/kg, po qd for 5 consecutive days. In kind it is functional. Further details: scale not given: the % may be the effect or the level left. In outline: as §4
Experiment [9] concerns Platelet. Briefly: Inhibition of arachidonic acid-induced platelet aggregation in rabbit platelet rich plasma at 0.1 mM by Born's turbidimetric method. In kind it is functional. The note with it: Oryctolagus cuniculus. In outline: as §1
Experiment [10] concerns Rattus norvegicus. The experiment is described as follows: Anticerebral ischemic activity in Sprague-Dawley rat middle cerebral artery occlusion model assessed as reduction in loss of hippocampal neurons at 90 mg/kg, ig for 7 consecutive days by hematoxylin-eosin staining. It counts as functional, organism-based. Further details: dose 90 mg/kg. In outline:
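Rats dosed ig in saline for 7 days before 2 h MCAO/reperfusion. Brain tissue sections from the ischemic side were stained with hematoxylin–eosin and examined at ×200 for hippocampal neuron loss; n = 6/group.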

The subject of experiment [11] is Platelet. Briefly: Ratio of edaravone to compound for adenosine diphosphate-induced platelet aggregation in rabbit platelet rich plasma at 0.1 mM. It counts as functional, Oryctolagus cuniculus.
The subject of experiment [12] is Rattus norvegicus. Briefly: Antioxidant activity in Sprague-Dawley rat middle cerebral artery occlusion model assessed as increase in superoxide dismutase activity at 30 mg/kg, ig for 7 consecutive days. In kind it is functional. The note with it: route intragastric. In outline: as §5
Experiment [13] deals with Rattus norvegicus. Briefly: Anticerebral ischemic activity in Sprague-Dawley rat middle cerebral artery occlusion model assessed as reduction of water content in brain at 90 mg/kg, ig for 7 consecutive days. It counts as functional, organism-based. Also on record: dose 90 mg/kg. Put shortly: (§6)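 Rats given oral saline-vehicle pretreatment for 7 days underwent 2 h suture MCAO plus reperfusion. At 24 h the animals were decapitated and brains weighed wet, then dried at 105 °C for 24 h. Water % = (wet − dry)/wet × 100; n = 6/group.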

Experiment [14] relates to Platelet. The experiment is described as follows: Ratio of 3-nbutylphthalide to compound for arachidonic acid-induced platelet aggregation in rabbit platelet rich plasma at 0.1 mM. It counts as functional, Oryctolagus cuniculus.
Another experiment relates to Plasma. Briefly: Anticoagulant activity in rabbit plasma assessed as length of activated partial thromboplastin time. It counts as functional, cell-free. The settings on record: Oryctolagus cuniculus.
Experiment [15] has as its system Rattus norvegicus. The experiment is described as follows: Anticerebral ischemic activity in Sprague-Dawley rat middle cerebral artery occlusion model assessed as reduction in infarct size in brain at 90 mg/kg, ig for 7 consecutive days by TTC assay. In kind it is functional. Also on record: scale not given: the % may be the effect or the level left. The settings on record: route intragastric. In outline:
as §2

The test system of experiment [16] is Rattus norvegicus. Briefly: Antioxidant activity in Sprague-Dawley rat middle cerebral artery occlusion model assessed as increase in superoxide dismutase activity at 90 mg/kg, ig for 7 consecutive days. In kind it is functional. The settings on record: route intragastric. In outline: as §5
Experiment [17] has as its system Platelet. Briefly: Inhibition of adenosine diphosphate-induced platelet aggregation in rabbit platelet rich plasma at 0.1 mM by Born's turbidimetric method. In kind it is functional. The settings on record: Oryctolagus cuniculus. In outline:
as §1

In experiment [18] the test system is Rattus norvegicus. The experiment is described as follows: Antithrombotic activity in Sprague-Dawley rat arteriovenous shunt model assessed as reduction of thrombus dry weight at 30 mg/kg, po qd for 5 consecutive days. Further details: scale not given: the % may be the effect or the level left. It counts as functional. Put shortly: as §4
The subject of experiment [19] is Rattus norvegicus. Briefly: Antioxidant activity in Sprague-Dawley rat middle cerebral artery occlusion model assessed as decrease in malondialdehyde level in brain at 90 mg/kg, ig for 7 consecutive days. Further details: scale not given: the % may be the effect or the level left. It counts as functional. The note with it: route intragastric. Put shortly:
as §5

Experiment [20] relates to PC-12. The experiment is described as follows: Antioxidant activity in rat PC12 cells assessed as inhibition of hydrogen peroxide induced cytotoxicity at 10 uM treated for 2 hrs prior to H2O2 challenge measured after 1 hr by MTT assay (reference value: 52.45%). It counts as functional. Further details: scale not given: the % may be the effect or the level left.
The test system of experiment [21] is Rattus norvegicus. The experiment is described as follows: Antithrombotic activity in Sprague-Dawley rat arteriovenous shunt model assessed as reduction of thrombus dry weight at 90 mg/kg, po qd for 5 consecutive days. It counts as functional. Also on record: scale not given: the % may be the effect or the level left. Put shortly:
as §4

The test system of experiment [22] is PC-12. The experiment is described as follows: Antioxidant activity in rat PC12 cells assessed as inhibition of hydroxyl radical-induced cytotoxicity at 10 uM treated for 2 hrs prior to H2O2/Fe+ challenge measured after 1 hr by MTT assay (reference value: 61.95%). It counts as functional. Further details: scale not given: the % may be the effect or the level left.

The subject of experiment [23] is Rattus norvegicus. Briefly: Anticerebral ischemic activity in Sprague-Dawley rat middle cerebral artery occlusion model assessed as reduction in neurological deficit score at 90 mg/kg, ig for 7 consecutive days by Longa's method. It counts as functional. Also on record: scale not given: the % may be the effect or the level left. The settings on record: route intragastric. Put shortly:
as §3

Experiment [24] has as its system Platelet. The experiment is described as follows: Ratio of 3-nbutylphthalide to compound for adenosine diphosphate-induced platelet aggregation in rabbit platelet rich plasma at 0.1 mM. It counts as functional, Oryctolagus cuniculus.
Experiment [25] relates to Rattus norvegicus. The experiment is described as follows: Antioxidant activity in Sprague-Dawley rat middle cerebral artery occlusion model assessed as increase in glutathione level in brain at 90 mg/kg, ig for 7 consecutive days. It counts as functional. The note with it: route intragastric. Put shortly:
as §5

In experiment [26] the test system is Rattus norvegicus. Briefly: Anticerebral ischemic activity in Sprague-Dawley rat middle cerebral artery occlusion model assessed as reduction of water content in brain at 30 mg/kg, ig for 7 consecutive days. In kind it is functional, organism-based. Also on record: dose 30 mg/kg. In outline:
as §6

Regarding `CCC1SC(=O)c2ccccc21` (racemic), the IC50 in the experiment with Platelet [1] and in the experiment with Platelet [2] was greater than 1000 µM throughout.

Consider `CCCC1SC(=O)c2ccccc21` (racemic), for which the IC50 in the experiment on Platelet [1] was 400 µM; with Platelet [2], greater than 1000 µM.

In the case of `CCCCC1SC(=O)c2ccccc21` (racemic), the IC50 in the experiment on Platelet [1] is 350 µM; in the experiment with Platelet [2] it was greater than 1000 µM.

With `CCCCCC1SC(=O)c2ccccc21` (racemic), the IC50 in the experiment with Platelet [1] turned out to be 210 µM; in the experiment on Platelet [2] it was 420 µM. The Activity is 35.5% with Rattus norvegicus [3]; 25.09% in the experiment on Rattus norvegicus [4]; 27.35% in the experiment on Rattus norvegicus [6]; 23.66% in the experiment with Rattus norvegicus [7]; 39.7% with Rattus norvegicus [8]; 25.87% with Rattus norvegicus [12]. In addition, the Activity is listed as 59.62% with Rattus norvegicus [15]; 39.77% in the experiment on Rattus norvegicus [16]; 32.85% in the experiment with Rattus norvegicus [18]; 40.9% in the experiment on Rattus norvegicus [19]; 77.23% with PC-12 [20]; 43.33% in the experiment on Rattus norvegicus [21]. Also, the results for the Activity with PC-12 [22], in the experiment on Rattus norvegicus [23] and with Rattus norvegicus [25] were 86.08%, 37.45% and 82.67%, respectively. Moreover, the Ratio in the experiment with Platelet [5] worked out at 1.45; in the experiment on Platelet [11] it was 1.36; with Platelet [14], 2.02; in the experiment with Platelet [24], 1.65. The inhibition at 100 µM was determined as 35.2% in the experiment on Platelet [9] and 15.6% in the experiment with Platelet [17]. For the same compound, the outcome in the experiment with Rattus norvegicus [10] and with Rattus norvegicus [13] was Active. Moreover, the outcome in the experiment on Plasma and in the experiment with Rattus norvegicus [26] was inactive.

As for `CC(C)CCC1SC(=O)c2ccccc21` (racemic), the IC50 in the experiment with Platelet [1] and in the experiment with Platelet [2] was greater than 1000 µM throughout.
